Source: PubChem
MrgX1 ag – human MrgX1 receptor agonism, primary screen | Q96LB2 | MrgX1-HEK293 cells, Fluo-4 calcium fluorescence, agonist mode; hits give high values | B-score at 10 µM | 0.44% of 310,000 active | AID 588627;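 active = calcium response B-score plate-corrected fluorescence ratio at least 3 library SD, with starting fluorescence B-score inside 5 SD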
Target sequence (Q96LB2 whole entry, looked up): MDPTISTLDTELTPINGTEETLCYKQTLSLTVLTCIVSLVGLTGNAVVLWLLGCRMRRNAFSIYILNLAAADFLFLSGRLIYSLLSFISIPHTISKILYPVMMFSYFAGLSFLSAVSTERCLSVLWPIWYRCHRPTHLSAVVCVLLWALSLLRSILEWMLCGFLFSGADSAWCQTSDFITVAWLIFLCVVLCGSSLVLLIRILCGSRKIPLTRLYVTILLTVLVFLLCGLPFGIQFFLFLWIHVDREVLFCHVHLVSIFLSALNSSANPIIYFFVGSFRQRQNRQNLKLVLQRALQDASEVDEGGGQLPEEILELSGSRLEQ
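Material: MrgX1-expressing HEK293 cells / Dosing: compound as first of three additions / Incubation: overnight seeding, then 1 h dark dye loading / Signal: Fluo-4 NW calcium fluorescence / Evaluation: B-scored fluorescence response ratio / Benchmarks: positive and negative control wells on each plate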
MrgX1 antag – human MrgX1 receptor antagonism, primary screen; Q96LB2; MRGX1-HEK293 calcium flux, Fluo-4, BAM8-22 antagonism; hits give low values; B-score at 10 µM; 1.3% of 310,000 active; AID 588676;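 active = calcium-response B-score plate-corrected more than 3 library SD below zero, starting fluorescence within 5 deviations, no agonist response on first addition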;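 also: peak minus trough fluorescence over baseline after final BAM8-22 challenge near maximal dose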
RGS4 pot – potentiators or activators of RGS4 | HEK293 M3R/inducible RGS4, carbachol calcium flux Fluo4; hits give low values | B-score at 10 µM | 0.92% of 310,000 active;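 active = B-score of the integrated calcium signal more than 4 SD below the library mean, with starting fluorescence not abnormally high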;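 also: negative B-score means reduced calcium response which marks RGS4 activation or potentiation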
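Reagent: ECmax carbachol challenge; Test system: M3R-expressing HEK293 line, RGS4 induced by doxycycline; Schedule: overnight RGS4 induction, 30 min dye load 37 °C, 20 min compound RT; Detection: calcium dye Fluo4 fluorescence; Read-out: Agonist-evoked peak-minus-minimum fluorescence over baseline, integrated ratio, B score.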
RGS4 inh – human RGS4 inhibition. HEK293 M3R/RGS4 inducible, Fluo-4 calcium flux; hits give high values; triggered by carbachol at its EC20. 0.45% of 310,000 active. B-score at 10 µM. AID 463165. P49798;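 active = B-score, a plate-corrected calcium signal, over three deviations above library mean, with baseline fluorescence within five deviations of library mean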;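 also: RGS4 expression induced by doxycycline in cells with stable M3 receptor; B-score is computed from the integrated fluorescence ratio over baseline after carbachol; higher B-score means a larger calcium signal and so more RGS4 inhibition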
MrgX1 allo act – human MrgX1 positive allosteric modulation, primary screen; MrgX1-HEK293, Fluo-4 calcium flux, FDSS; hits give high values; B-score at 10 µM; 0.63% of 310,000 active;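 active = plate-corrected calcium response at least 3 library SD above typical, normal starting fluorescence, not activating the receptor alone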;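 also: compound read alongside a low EC10 to EC30 dose of BAM8-22 agonist; peak minus trough fluorescence over baseline measured at the second addition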
Large screens that a line does not name were inactive. Only some compounds are listed: those with a hit (about 3.5% of all), similar ones and a draw of the others.

CCc1cc[n+](-c2nc3ccccc3nc2[N-]S(=O)(=O)c2ccc(Br)s2)cc1	MrgX1 antag -6.5
CCc1nc(Nc2ccc3c(c2)OCCO3)c2oc3ccccc3c2n1	RGS4 pot -7.3
COc1cc(/C(C)=C/c2ccccc2)c2c(c1)oc1ccccc12	MrgX1 allo act 9
CC(=O)NC(=S)NNC(=O)C(c1ccccc1)c1ccccc1	MrgX1 allo act 12
CCN=C1S/C(=C\c2ccc(OCC)c(OC)c2)C(=O)N1CC	MrgX1 antag -5.1
O=C(NC(c1cccnc1)C(F)(F)F)c1cc(COc2ccc3c(c2)CCCC3)on1 (configuration not stated)	RGS4 pot -7.1
CC(=O)NN1C(=O)/C(=C\c2ccccc2)SC1=S	MrgX1 allo act 9.5
CSc1cc(-c2ccccc2)n(C)c(=O)c1C#N	none
O=c1[nH]c(Cc2ccccc2)nc2c1oc1ccccc12	none
O=C1CSC(c2ccccc2O)N1Cc1ccccc1 (configuration not stated)	none
Cc1ccc(C(C)C)c(OCc2nn(CC(=O)c3ccc(Cl)cc3)c3[n+]2CCCCC3)c1	RGS4 pot -7.4
CN1CCc2c(sc(NC(=O)Cc3ccccc3)c2C(N)=O)C1	none
COc1ccc(C)cc1NC(=O)CCNS(=O)(=O)c1ccc2c(c1)CC(C)N2C(C)=O (configuration not stated)	none
CCN1CCc2c(sc(NC(=O)c3ccc(S(=O)(=O)N(C)c4ccccc4)cc3)c2C(=O)NC)C1	MrgX1 ag 59.1, RGS4 pot -7.47
O=C(c1cccs1)N1CCN(C23CC4CC(CC(C4)C2)C3)CC1	RGS4 pot -7.3
O=C(O)CCc1ccc(-c2ccccc2)n1CC(=O)O	none
COCC(=O)Nc1cc(Cl)ccc1C	none
Cc1c(N2C(=O)CSC2c2ccc([N+](=O)[O-])cc2)c(=O)n(-c2ccccc2)n1C (configuration not stated)	none
COc1ccc(S(=O)(=O)N(CC(=O)NCc2cccnc2)c2ccc(C)cc2)cc1OC	none
CCOC(=O)/C(C#N)=C/c1cccc([N+](=O)[O-])c1	none
C=CCc1c(C)nc(SC)nc1Nc1ccc(C(=O)O)cc1	none
Cc1ccc(OCC(=O)NNC(=O)Cc2ccc(S(=O)(=O)N3CCOCC3)s2)cc1	none
Cc1ccc(C(C)(c2ccc(N)cc2)c2ccc(N)cc2)cc1	none
Cc1ccc(S(=O)(=O)Oc2ccc(/C=C3/C(=N)N4C(=NC3=O)SN=C4S(C)(=O)=O)cc2)cc1	MrgX1 allo act 16.8
Cc1ccc(S(=O)(=O)N/N=C/c2cccc3c2OCCO3)cc1	none
CC1=[N+](C)N(c2ccccc2)C(=O)C1N=C/C=C/c1ccccc1 (configuration not stated)	RGS4 pot -7.5
C=CCc1c(Cl)nc(C)nc1NCc1ccccc1	none
O=C(N/N=C/c1cccc2nccnc12)c1ccncc1	RGS4 pot -8.3
C#CCOCCOCCOCCNc1nc(N2CCN(C(=O)CCCCCCCCCCNC(=O)[C@H]([C@@H](C)CC)n3cc(CCCCN=C(N)N)nn3)CC2)nc(N2CCN(C(=O)CCCCCCCCCCNC(=O)[C@H]([C@@H](C)CC)n3cc(CCCCN=C(N)N)nn3)CC2)n1	MrgX1 ag 38 (no result: RGS4 pot, RGS4 inh)
O=C(Cn1nc(CNc2ccc(Cl)cc2)[n+]2c1CCCCC2)c1ccccc1	none
Cc1nn(-c2ccccc2)c(N2CCCC2)c1/C=N/NC(=O)c1ccccc1O	MrgX1 antag -7.2
COC(=O)c1[nH]c2cc(C)ccc2c1NC(=O)CN1CCCc2ccccc21	RGS4 pot -7.3
Cc1cc(S(=O)(=O)N2CCCOC2CNC(=O)C(=O)NCCc2ccco2)ccc1F (configuration not stated)	none
Nc1ncc(Br)cc1S(=O)(=O)NCCC(=O)NC1CCCCC1	none
COc1ccc(Br)cc1S(=O)(=O)NCc1ccccc1	MrgX1 antag -4.9
COc1cccc(CNC(=O)CN2C(=O)CCSc3ccc(S(=O)(=O)N4CCCC4)cc32)c1	none
COc1ccc(C(=O)COC(=O)CCS(=O)(=O)c2ccc(C)cc2)c(OC)c1	none
